{"source": "ChEMBL document CHEMBL1124747", "about": "“Properties of the nucleic acid photoaffinity labeling agent 3-azidoamsacrine” (J Med Chem, 1990)", "key": {"[1]": {"assay": "Half-life was evaluated in water in the absence of light", "format": "ADME"}, "L5178Y [2]": {"test_system": "L5178Y", "assay": "Relative mutation induction for L5178Y cells was evaluated at dose 0.005 mg/mL in dark condition (expt-II)", "format": "functional, Mus musculus", "outline": "(§1)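 L5178Y suspension cells (3 × 10^6/mL, 5% CO2, 37 °C, shaking) exposed 20 h without activating enzyme; light arm irradiated 6.5 min (Hg lamp, <340 nm filtered). Cells washed, grown 24 h more and kept at 3 × 10^5/mL. Viability from 200 cells in soft agar; TFT (0.1 mg/mL) resistant colonies from 10^6 cells in triplicate dishes, counted at 10 days.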"}, "L5178Y [3]": {"test_system": "L5178Y", "assay": "Relative mutation induction for L5178Y cells was evaluated at dose 0.005 mg/mL in light condition (expt-II)", "format": "functional, Mus musculus", "outline": "as §1"}, "L5178Y [4]": {"test_system": "L5178Y", "assay": "Relative toxicity against mammalian L5178Y cells at dose 0.005 mg/mL in dark condition (expt-II)", "format": "functional, Mus musculus", "outline": "(§2)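 L5178Y mouse cells in suspension, 3 × 10^6 cells/mL, were exposed for 20 h at 37 °C in a shaker at 150 rpm under 5% CO2, without an activating enzyme. Light arms were irradiated for 6.5 min with a medium-pressure Hg lamp filtered to remove light below 340 nm; dark arms were not. Toxicity was taken as the Coulter-counted density of treated cells versus solvent control.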"}, "L5178Y [5]": {"test_system": "L5178Y", "assay": "Relative toxicity against mammalian L5178Y cells at dose 0.005 mg/mL in light condition (expt-II)", "format": "functional, Mus musculus", "outline": "as §2"}, "L5178Y [6]": {"test_system": "L5178Y", "assay": "Viability of L5178Y cells was evaluated at dose 0.005 mg/mL in dark condition (expt-II)", "format": "functional, Mus musculus", "outline": "(§3)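 L5178Y cells were exposed for 20 h at 3 × 10^6 cells/mL. Light arms then received 6.5 min of Hg-lamp irradiation filtered to remove light below 340 nm. Cells were washed twice in Fischer's medium, grown a further 24 h and held at 3 × 10^5 cells/mL. For viability, 200 cells were plated in soft-agar cloning medium in triplicate dishes, and colonies were counted by an automated counter after 10 days.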"}, "L5178Y [7]": {"test_system": "L5178Y", "assay": "Viability of L5178Y cells was evaluated at dose 0.005 mg/mL in light condition (expt-II)", "format": "functional, Mus musculus", "outline": "as §3"}, "L5178Y [8]": {"test_system": "L5178Y", "assay": "Induction frequency for L5178Y cells was evaluated at dose 0.005 mg/mL in dark condition (expt-II)", "format": "functional, Mus musculus", "outline": "as §1"}, "L5178Y [9]": {"test_system": "L5178Y", "assay": "Induction frequency for L5178Y cells was evaluated at dose 0.005 mg/mL in light condition (expt-II)", "format": "functional, Mus musculus", "outline": "as §1"}, "L5178Y [10]": {"test_system": "L5178Y", "assay": "Mean value of mutation induction for L5178Y cells was evaluated at dose 0.005 mg/mL in dark condition (expt-II)", "format": "functional, Mus musculus", "outline": "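L5178Y cells in suspension culture, gassed with 5% CO2 in air, shaken at 150 rpm, 37 °C. Cells at 3 × 10^6/mL were dosed for 20 h, unirradiated and without activating enzyme, then washed twice in Fop and grown 24 h more. TFT-resistant mutants came from 10^6 cells plated in three dishes of cloning medium with 0.1 mg/mL TFT, colonies counted at 10 days; frequency expressed ×10^6.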"}, "L5178Y [11]": {"test_system": "L5178Y", "assay": "Mean value of mutation induction for L5178Y cells was evaluated at dose 0.005 mg/mL in light condition (expt-II)", "format": "functional, Mus musculus", "outline": "as §1"}, "L5178Y [12]": {"test_system": "L5178Y", "assay": "Mutation frequency for L5178Y cells was evaluated at dose 0.005 mg/mL in dark condition (expt-II)", "format": "functional, Mus musculus", "outline": "as §1"}, "L5178Y [13]": {"test_system": "L5178Y", "assay": "Mutation frequency for L5178Y cells was evaluated at dose 0.005 mg/mL in light condition (expt-II)", "format": "functional, Mus musculus", "outline": "as §1"}, "[14]": {"assay": "Ability to block cleavage of G/GNCC site in Restriction endonuclease Sau961 with the test compound/DNA ratio 1(no. of sites=15); - = no activation", "outline": "(§4)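 pBR322 plasmid mixed with drug at 0.015, 0.12 or 0.48 mM (drug:DNA 1:8, 1:1 or 4:1), equilibrated on ice 30 min in the dark in 5 mM potassium phosphate pH 5.5, then irradiated 1 h with a medium-pressure Hg lamp (<340 nm filtered); dark set kept as control. Digested overnight with 10× excess enzyme plus DTT; fragments resolved on 1.2% agarose in TBE.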"}, "[15]": {"assay": "Ability to block cleavage of G/GNCC site in Restriction endonuclease Sau961 with the test compound/DNA ratio 1:8(no. of sites=15); - = no activation", "outline": "as §4"}, "[16]": {"assay": "Half-life was evaluated in water in the presence of light", "format": "ADME"}}, "data": [{"molecule": "COc1cc(NS(C)(=O)=O)ccc1Nc1c2ccccc2nc2ccccc12", "note": "[AMSACRINE]", "values": [{"measurement": "half-life", "setting": "[1]", "value": "> 336", "unit": "h"}, {"measurement": "Relative activity", "setting": "L5178Y [2]", "value": 67}, {"measurement": "Relative activity", "setting": "L5178Y [3]", "value": 10}, {"measurement": "Relative toxicity", "setting": "L5178Y [4]", "value": 62}, {"measurement": "Relative toxicity", "setting": "L5178Y [5]", "value": 62}, {"measurement": "Viability", "setting": "L5178Y [6]", "value": 20}, {"measurement": "Viability", "setting": "L5178Y [7]", "value": 12.3}, {"measurement": "Induced frequency", "setting": "L5178Y [8]", "value": 439}, {"measurement": "Induced frequency", "setting": "L5178Y [9]", "value": 733}, {"measurement": "Mean value", "setting": "L5178Y [10]", "value": 57.7}, {"measurement": "Mean value", "setting": "L5178Y [11]", "value": 53}, {"measurement": "Mutation frequency", "setting": "L5178Y [12]", "value": "577 10e6 F"}, {"measurement": "Mutation frequency", "setting": "L5178Y [13]", "value": "862 10e6 F"}, {"measurement": "inhibition", "setting": "[14]", "value": "no activation"}, {"measurement": "inhibition", "setting": "[15]", "value": "no activation"}, {"measurement": "half-life", "setting": "[16]", "value": 24, "unit": "h"}]}]}
